Residue numbers refer to the chain shown, from its start. Entries after “also recorded” stand apart in the source; their conditions may differ. Like-named read-outs stand apart in the source and are kept apart here.
Columns and labels:
Assay type in all cases: cell-based
[1] = target: T1, rat P2X2 receptor (rP2X2R) WT (Rattus norvegicus, UniProt P49653); details: for Apparent affinity / potency (in words) / Efficacy (in words) / Macroscopic currents elicited (in words): WT P2X2Rs; for Apparent affinity / potency (in words) / Efficacy (in words): compared with ATP; for Fold increase in EC50 (reduced apparent affinity) compared with ATP: agonist versus ATP; for Reduction in efficacy: relative to ATP; for Imax agonist/Imax ATP (%): maximal current compared to that elicited by 1 mM of ATP, same cell; for Macroscopic currents elicited (in words): concentrations of up to 1 mM
T1 sequence (P49653 1-472): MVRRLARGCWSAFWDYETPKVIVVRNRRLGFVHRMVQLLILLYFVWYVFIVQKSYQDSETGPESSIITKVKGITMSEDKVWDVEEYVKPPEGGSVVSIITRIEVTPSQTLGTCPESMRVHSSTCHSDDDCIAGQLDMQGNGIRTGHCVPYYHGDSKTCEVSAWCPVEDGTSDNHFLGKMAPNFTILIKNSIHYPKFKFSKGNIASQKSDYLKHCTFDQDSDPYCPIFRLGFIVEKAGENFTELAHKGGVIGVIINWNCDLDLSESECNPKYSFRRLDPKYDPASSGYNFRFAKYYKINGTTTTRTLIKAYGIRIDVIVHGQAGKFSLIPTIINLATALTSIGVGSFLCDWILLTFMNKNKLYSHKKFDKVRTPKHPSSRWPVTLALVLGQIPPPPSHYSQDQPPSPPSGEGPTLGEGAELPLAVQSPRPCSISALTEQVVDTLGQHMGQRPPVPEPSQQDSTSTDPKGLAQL
Summary of the method: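 Collagenase-digested Xenopus oocytes were injected with WT rP2X2 mRNA (30 ng) and kept in L-15 at 18°C. Two-electrode voltage clamp was done 1–2 days later at −40 mV in ND96 (pH 7.4). Agonists were freshly dissolved in ND96 at pH 7.4. Responses were normalised to 1 mM ATP current in the same cell, and Hill fits gave EC50 and nH. Relative efficacy is the agonist maximal current versus 1 mM ATP. Results are mean ± SEM, compared by one-way ANOVA with Dunnett's test.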

rP2X2 Val70Vah = target: T2, rP2X2 Val70Vah (Rattus norvegicus, UniProt P49653); test: Two-electrode voltage clamp, oocytes expressing rP2X2 Val70Vah
T2 sequence (P49653 1-472): T1 sequence (P49653 1-472)

rP2X2 Thr184Ser = target: T3, rP2X2 Thr184Ser (Rattus norvegicus, UniProt P49653, T184S); test: Two-electrode voltage clamp, oocytes expressing rP2X2 Thr184Ser
T3 sequence (P49653 1-472 T184S): T1 sequence (P49653 1-472) with T184S
Summary of the method: (§1)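 Mutations were made by site-directed mutagenesis. Xenopus oocytes were injected with rP2X2 mRNA and incubated in L-15 at 18°C. Two-electrode voltage clamp was done 1–2 days later at −40 mV under ND96 perfusion (pH 7.4). ATP concentration-response currents were normalised and fitted to a one-component Hill equation for EC50 and Hill coefficient. Results are mean ± SEM, tested by one-way ANOVA with Dunnett's test against WT.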

rP2X2 Thr184Val = target: T4, rP2X2 Thr184Val (Rattus norvegicus, UniProt P49653, T184V); test: Two-electrode voltage clamp, oocytes expressing rP2X2 Thr184Val
T4 sequence (P49653 1-472 T184V): T1 sequence (P49653 1-472) with T184V
Summary of the method: as §1

rP2X2 Ile185Val = target: T5, rP2X2 Ile185Val (Rattus norvegicus, UniProt P49653, I185V); test: Two-electrode voltage clamp, oocytes expressing rP2X2 Ile185Val
T5 sequence (P49653 1-472 I185V): T1 sequence (P49653 1-472) with I185V
Summary of the method: as §1

rP2X2 Ile185Vah = target: T6, rP2X2 Ile185Vah (Rattus norvegicus, UniProt P49653); test: Two-electrode voltage clamp, oocytes expressing rP2X2 Ile185Vah; details: Ile185Vah, mean ± SEM
T6 sequence (P49653 1-472): T1 sequence (P49653 1-472)
Summary of the method: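 The backbone ester was introduced by nonsense suppression. TAG-mutant rP2X2 mRNA was co-injected into Xenopus oocytes with tRNA enzymatically aminoacylated with 2-hydroxyisovaleric acid. Uncharged tRNA co-injection served as the negative control. After incubation at 18°C, two-electrode voltage clamp was done at −40 mV in ND96 (pH 7.4). ATP concentration-response data were normalised and Hill-fitted for EC50 and nH, given as mean ± SEM.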

rP2X2-3T receptors = target: T7, rP2X2-3T receptors (Rattus norvegicus, UniProt P49653, C348T/C430T/C9T); test: Single channel outside-out patch-clamp recordings, HEK-293 cells; details: agonist 1 µM, mean ± SEM
T7 sequence (P49653 1-472 C9T/C348T/C430T): T1 sequence (P49653 1-472) with C9T, C348T, C430T
Summary of the method: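 HEK-293 cells were co-transfected by calcium phosphate with rP2X2-3T DNA plus GFP DNA to mark transfected cells, then recorded within 24 h. Outside-out patches were held at −120 mV. Pipette contained 147 NaF, 10 EGTA and 10 HEPES (mM, pH 7.3). Agonist at 1, 10 or 100 µM in extracellular saline (pH 7.3) was applied by fast perfusion for 10 s per 12-s sweep, at 1-min intervals. Amplitudes came from Gaussian fits to all-points histograms, with 2–5 sweeps averaged per patch.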

[2] = WT rP2X2R, Xenopus oocytes, −40 mV, mean ± SEM

| Compound | EC50 [1] [µM] | Fold increase in EC50 (reduced apparent affinity) compared with ATP ([1]; WT rP2X2R) | nH (Hill coefficient) ([1]; WT rP2X2R, mean ± SEM) | Imax agonist/Imax ATP (%) ([1]; WT rP2X2R) | Apparent affinity / potency (in words) [1] | Efficacy (in words) [1] | other results |
| --- | --- | --- | --- | --- | --- | --- | --- |
| Nc1ncnc2c1ncn2[C@@H]1O[C@H](COP(=O)(O)OP(=O)(O)OP(=O)(O)O)[C@@H](O)[C@@H]1O [Ara-ATP, Ara-adenosine 5′-triphosphate] |  |  |  |  | lower apparent affinity than ATP | greatly reduced efficacy | EC50 [1, 2]: > 100 µM |
| Nc1ncnc2c1ncn2[C@H]1CC[C@@H](COP(=O)(O)OP(=O)(O)OP(=O)(O)O)O1 [C2′-C3′-ddATP, 2′,3′-dideoxyadenosine-5′-triphosphate] |  |  |  |  | even less potent agonist; also recorded: further decreased apparent affinity and efficacy |  |  |
| Nc1ncnc2c1ncn2[C@@H]1O[C@H](COP(=O)(O)OP(=O)(O)OP(=O)(O)O)[C@@H](O)[C@H]1F [C2′-F-dATP, 2′-fluoro-2′-deoxyadenosine-5′-triphosphate] | 52 ± 6 | twofold | 2.1 ± 0.1 | 60 ± 2 |  |  | Reduction in efficacy ([1]; WT rP2X2R): ~40% |
| Nc1ncnc2c1ncn2[C@H]1C[C@H](O)[C@@H](COP(=O)(O)OP(=O)(O)OP(=O)(O)O)O1 [C2′-dATP, 2′-deoxyadenosine-5′-triphosphate] | > 300 |  |  |  |  |  |  |
| Nc1ncnc2c1ncn2[C@@H]1O[C@H](COP(=O)(O)OP(=O)(O)OP(=O)(O)O)C[C@H]1O [C3′-dATP, 3′-deoxyadenosine-5′-triphosphate] | 83 ± 4 | threefold | 2.6 ± 0.1 | 67 ± 2 |  |  | Reduction in efficacy ([1]; WT rP2X2R): ~30% |
| Nc1ccn([C@@H]2O[C@H](COP(=O)(O)OP(=O)(O)OP(=O)(O)O)[C@@H](O)[C@H]2O)c(=O)n1 [CTP, Cytidine 5′-triphosphate] | 370 ± 30 |  |  | 105 ± 4 |  | did not alter efficacy; also recorded: ATP-like efficacy | nH (Hill coefficient) (rP2X2 Val70Vah; Val70Vah): 2.6 ± 0.1; Fold increase in EC50, Val70Vah versus WT (rP2X2 Val70Vah; Val70Vah compared with WT): fivefold; EC50 (rP2X2 Val70Vah; Val70Vah, mean ± SEM): 2 mM; EC50 (rP2X2 Thr184Ser): 156 ± 30 µM; EC50 (rP2X2 Thr184Val): 11.7 mM; Fold increase in EC50 (reduction in sensitivity), Thr184Val versus WT (rP2X2 Thr184Val; Thr184Val compared with WT): ~30 fold; EC50 (rP2X2 Ile185Val): 144 ± 30 µM; EC50 (rP2X2 Ile185Vah): 1.1 mM |
| O=P(O)(O)OP(=O)(O)OP(=O)(O)OC[C@H]1O[C@@H](n2cnc3c(O)ncnc32)[C@H](O)[C@@H]1O [ITP, Inosine 5′-triphosphate] |  |  |  |  |  |  | Macroscopic currents elicited (in words) [1]: failed to evoke any currents |
| Nc1ncnc2c1ncn2[C@@H]1O[C@@]2(COP(=O)(O)OP(=O)(O)OP(=O)(O)O)CO[C@@H]1[C@@H]2O [LNA-ATP, locked nucleic acid–ATP] |  |  | 1.8 ± 0.1 | 66 ± 1 | apparent affinity indistinguishable from ATP; also recorded: ATP-like apparent affinity | significantly reduced efficacy; also recorded: only a minor decrease in efficacy | EC50 [1, 2]: 27 ± 1 µM; SDopen (SD of the open state amplitude) (rP2X2-3T receptors): 1.03 ± 0.1; Unitary current (rP2X2-3T receptors; outside-out patch, −120 mV): −3.58 ± 0.4 pA |
| Nc1ncnc2c1ncn2[C@@H](CO)O[C@@H](CO)COP(=O)(O)OP(=O)(O)OP(=O)(O)O [UNA-ATP, unlocked nucleic acid–ATP] |  |  |  |  |  |  | Macroscopic currents elicited (in words) [1]: failed to elicit macroscopic currents; also recorded: does not elicit macroscopic current responses; also recorded: did not act as an agonist |
| O=c1ccn([C@@H]2O[C@H](COP(=O)(O)OP(=O)(O)OP(=O)(O)O)[C@@H](O)[C@H]2O)c(=O)[nH]1 [UTP, uridine 5′-triphosphate] | 12000 | 400 fold |  |  |  | significantly reduced efficacy |  |
